Measured values: ChEMBL document CHEMBL1141963, “Ketene aminal-based lactam derivatives as a novel class of orally active FXa inhibitors” (Bioorg Med Chem Lett, 2005)

How the values were obtained:
[1] = molecular target: T1, Coagulation factor X (Homo sapiens, UniProt P00742); assay: Inhibitory activity against human FXa
Target sequence in this assay (P00742 41-179 limits assumed): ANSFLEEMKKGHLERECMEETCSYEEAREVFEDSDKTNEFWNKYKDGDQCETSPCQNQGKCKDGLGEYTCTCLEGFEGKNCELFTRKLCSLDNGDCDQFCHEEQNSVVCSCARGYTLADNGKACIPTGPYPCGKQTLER
Target sequence in this assay (P00742 235-488 limits assumed): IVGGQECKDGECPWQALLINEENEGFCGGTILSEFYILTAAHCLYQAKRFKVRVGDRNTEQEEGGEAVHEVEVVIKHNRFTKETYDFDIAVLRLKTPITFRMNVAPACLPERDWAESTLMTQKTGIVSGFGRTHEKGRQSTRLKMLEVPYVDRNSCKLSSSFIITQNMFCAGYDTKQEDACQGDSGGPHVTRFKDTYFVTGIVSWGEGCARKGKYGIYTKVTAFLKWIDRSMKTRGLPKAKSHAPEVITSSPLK

[2] = molecular target: T1, Coagulation factor X; assay: Anticoagulant potency in human plasma as measured by prothrombin time
Target sequence in this assay (P00742 whole entry, looked up): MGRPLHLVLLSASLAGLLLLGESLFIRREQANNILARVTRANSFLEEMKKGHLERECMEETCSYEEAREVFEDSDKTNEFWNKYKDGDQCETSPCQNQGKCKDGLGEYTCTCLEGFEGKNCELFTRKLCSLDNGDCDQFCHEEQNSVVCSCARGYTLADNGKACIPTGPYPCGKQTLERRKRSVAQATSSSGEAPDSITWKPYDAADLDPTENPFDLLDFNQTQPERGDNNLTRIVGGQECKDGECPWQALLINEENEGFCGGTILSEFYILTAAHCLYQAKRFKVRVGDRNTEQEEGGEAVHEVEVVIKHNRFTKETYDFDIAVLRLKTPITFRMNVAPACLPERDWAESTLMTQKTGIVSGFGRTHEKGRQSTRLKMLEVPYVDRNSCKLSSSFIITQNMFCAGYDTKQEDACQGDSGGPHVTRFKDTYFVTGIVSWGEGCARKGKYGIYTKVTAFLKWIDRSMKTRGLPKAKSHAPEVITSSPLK

[3] = Binding affinity to trypsin; parameters: species or system Homo sapiens
Summary of the method: (§1)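 Human enzymes, each assayed against a low-molecular-weight synthetic substrate. Ki was calculated from IC50 assuming competitive inhibition, as Ki = IC50/(1 + [S]/Km), where [S] is the substrate concentration in the assay and Km the substrate's Michaelis constant. Values are averages of two independent determinations.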

[4] = molecular target: Prothrombin (Homo sapiens, UniProt P00734); assay: Binding affinity to thrombin; summary of the method: as §1
[5] = molecular target: Plasma kallikrein (Homo sapiens, UniProt P03952); assay: Binding affinity to plasma kallikrein; summary of the method: as §1
Sequence of Plasma kallikrein (P03952 20-390 limits assumed): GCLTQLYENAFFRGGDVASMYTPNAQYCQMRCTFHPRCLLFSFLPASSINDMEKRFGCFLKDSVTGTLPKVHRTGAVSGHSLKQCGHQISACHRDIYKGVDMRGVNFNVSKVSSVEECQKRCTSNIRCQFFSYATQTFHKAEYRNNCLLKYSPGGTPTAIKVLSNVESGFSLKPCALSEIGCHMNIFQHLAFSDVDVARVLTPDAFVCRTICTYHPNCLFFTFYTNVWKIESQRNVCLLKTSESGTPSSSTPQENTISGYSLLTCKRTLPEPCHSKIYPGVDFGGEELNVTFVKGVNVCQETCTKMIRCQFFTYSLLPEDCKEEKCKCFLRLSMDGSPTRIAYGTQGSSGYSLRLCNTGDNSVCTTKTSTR
Sequence of Plasma kallikrein (P03952 391-638 limits assumed): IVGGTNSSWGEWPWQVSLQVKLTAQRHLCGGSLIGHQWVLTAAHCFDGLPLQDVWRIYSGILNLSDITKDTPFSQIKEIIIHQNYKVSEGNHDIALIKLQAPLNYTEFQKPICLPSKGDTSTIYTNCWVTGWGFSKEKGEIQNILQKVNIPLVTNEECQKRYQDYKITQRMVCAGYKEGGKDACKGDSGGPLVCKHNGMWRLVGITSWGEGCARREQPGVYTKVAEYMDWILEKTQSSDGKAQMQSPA

[6] = molecular target: Urokinase-type plasminogen activator (Homo sapiens, UniProt P00749); assay: Binding affinity to urokinase; summary of the method: as §1
[7] = molecular target: Plasminogen (Homo sapiens, UniProt P00747); assay: Binding affinity to plasmin; summary of the method: as §1
Sequence of Plasminogen (P00747 97-580 limits assumed): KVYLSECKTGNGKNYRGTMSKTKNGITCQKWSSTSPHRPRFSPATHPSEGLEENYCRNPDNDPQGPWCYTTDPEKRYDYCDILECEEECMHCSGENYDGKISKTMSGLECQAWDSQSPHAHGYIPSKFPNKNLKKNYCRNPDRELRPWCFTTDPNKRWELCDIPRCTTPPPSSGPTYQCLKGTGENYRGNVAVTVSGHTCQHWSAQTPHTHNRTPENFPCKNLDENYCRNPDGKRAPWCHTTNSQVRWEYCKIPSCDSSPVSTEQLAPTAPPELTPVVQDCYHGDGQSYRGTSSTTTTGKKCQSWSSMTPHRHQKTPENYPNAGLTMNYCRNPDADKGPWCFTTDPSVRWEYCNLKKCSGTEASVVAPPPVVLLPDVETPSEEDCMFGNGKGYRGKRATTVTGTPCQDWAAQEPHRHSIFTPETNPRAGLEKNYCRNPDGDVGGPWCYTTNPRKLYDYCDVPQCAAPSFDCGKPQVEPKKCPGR
Sequence of Plasminogen (P00747 581-810 limits assumed): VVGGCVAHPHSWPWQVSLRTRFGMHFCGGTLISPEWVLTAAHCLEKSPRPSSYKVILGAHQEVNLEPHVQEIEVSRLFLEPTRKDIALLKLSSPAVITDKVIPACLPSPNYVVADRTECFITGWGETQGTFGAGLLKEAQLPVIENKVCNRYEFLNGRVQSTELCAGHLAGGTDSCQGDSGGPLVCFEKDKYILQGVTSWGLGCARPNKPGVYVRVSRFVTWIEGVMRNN

[8] = molecular target: Tissue-type plasminogen activator (Homo sapiens, UniProt P00750); assay: Binding affinity to tPA; summary of the method: as §1
Sequence of Tissue-type plasminogen activator (P00750 whole entry): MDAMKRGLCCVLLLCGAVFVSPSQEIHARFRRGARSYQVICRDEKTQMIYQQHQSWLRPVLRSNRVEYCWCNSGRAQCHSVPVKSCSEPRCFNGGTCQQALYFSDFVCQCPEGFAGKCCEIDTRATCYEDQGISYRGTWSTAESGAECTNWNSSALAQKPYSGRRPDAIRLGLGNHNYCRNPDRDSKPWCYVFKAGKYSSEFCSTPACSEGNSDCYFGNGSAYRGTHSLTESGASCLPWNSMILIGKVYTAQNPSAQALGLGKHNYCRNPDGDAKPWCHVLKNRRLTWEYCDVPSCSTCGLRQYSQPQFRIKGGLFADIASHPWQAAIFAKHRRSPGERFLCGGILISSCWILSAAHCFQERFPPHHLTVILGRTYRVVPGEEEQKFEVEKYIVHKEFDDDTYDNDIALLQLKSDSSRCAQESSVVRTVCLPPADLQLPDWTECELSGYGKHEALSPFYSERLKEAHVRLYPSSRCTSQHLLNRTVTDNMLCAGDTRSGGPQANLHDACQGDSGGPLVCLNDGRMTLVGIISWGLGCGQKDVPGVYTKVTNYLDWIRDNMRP

[9] = molecular target: Vitamin K-dependent protein C (Homo sapiens, UniProt P04070); assay: Binding affinity to activated protein C; summary of the method: as §1
Sequence of Vitamin K-dependent protein C (P04070 43-197 limits assumed): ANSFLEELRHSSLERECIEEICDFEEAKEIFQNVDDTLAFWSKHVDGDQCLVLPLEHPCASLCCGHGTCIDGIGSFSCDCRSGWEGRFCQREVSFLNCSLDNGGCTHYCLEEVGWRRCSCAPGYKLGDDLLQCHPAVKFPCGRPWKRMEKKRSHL
Sequence of Vitamin K-dependent protein C (P04070 212-461 limits assumed): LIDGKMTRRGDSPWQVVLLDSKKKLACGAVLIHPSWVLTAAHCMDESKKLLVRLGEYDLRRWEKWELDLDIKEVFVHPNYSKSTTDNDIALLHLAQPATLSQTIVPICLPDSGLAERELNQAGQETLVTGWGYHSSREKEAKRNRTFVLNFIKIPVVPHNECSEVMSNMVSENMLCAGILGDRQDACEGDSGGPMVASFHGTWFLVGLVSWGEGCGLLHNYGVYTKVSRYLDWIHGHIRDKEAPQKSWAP

[10] = molecular target: Coagulation factor IX (Homo sapiens, UniProt P00740); assay: Binding affinity to factor IXa; summary of the method: as §1
Sequence of Coagulation factor IX (P00740 47-191 limits assumed): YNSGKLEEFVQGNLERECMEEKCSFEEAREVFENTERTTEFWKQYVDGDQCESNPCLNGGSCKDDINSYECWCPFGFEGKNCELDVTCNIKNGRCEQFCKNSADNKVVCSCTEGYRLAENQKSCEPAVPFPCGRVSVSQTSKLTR
Sequence of Coagulation factor IX (P00740 227-461 limits assumed): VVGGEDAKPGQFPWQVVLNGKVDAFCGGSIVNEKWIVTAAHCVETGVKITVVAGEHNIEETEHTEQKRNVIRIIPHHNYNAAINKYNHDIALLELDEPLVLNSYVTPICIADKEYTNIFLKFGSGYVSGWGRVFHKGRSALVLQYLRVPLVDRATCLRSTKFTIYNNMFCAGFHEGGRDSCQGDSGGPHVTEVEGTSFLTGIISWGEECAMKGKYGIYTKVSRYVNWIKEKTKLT

[11] = molecular target: T2, Coagulation factor VII (Homo sapiens, UniProt P08709); assay: Binding affinity to factor VIIa; summary of the method: as §1
T2 sequence (P08709 whole entry): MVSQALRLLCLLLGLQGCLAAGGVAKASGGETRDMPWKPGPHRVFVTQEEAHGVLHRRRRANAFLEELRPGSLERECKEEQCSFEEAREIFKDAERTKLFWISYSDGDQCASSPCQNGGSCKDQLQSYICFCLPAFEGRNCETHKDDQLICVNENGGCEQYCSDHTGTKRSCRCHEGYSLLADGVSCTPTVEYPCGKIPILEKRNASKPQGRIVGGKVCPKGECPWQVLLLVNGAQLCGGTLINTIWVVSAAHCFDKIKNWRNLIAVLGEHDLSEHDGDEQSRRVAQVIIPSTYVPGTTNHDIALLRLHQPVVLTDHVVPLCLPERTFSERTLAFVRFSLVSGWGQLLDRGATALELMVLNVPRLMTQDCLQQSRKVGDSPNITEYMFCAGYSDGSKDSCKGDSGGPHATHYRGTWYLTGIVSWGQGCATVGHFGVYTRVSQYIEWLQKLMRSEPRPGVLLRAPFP

[12] = molecular target: Chymotrypsinogen B (Homo sapiens, UniProt P17538); assay: Binding affinity to chymotrypsin; summary of the method: as §1
Sequence of Chymotrypsinogen B (P17538 34-164 limits assumed, other chains not shown): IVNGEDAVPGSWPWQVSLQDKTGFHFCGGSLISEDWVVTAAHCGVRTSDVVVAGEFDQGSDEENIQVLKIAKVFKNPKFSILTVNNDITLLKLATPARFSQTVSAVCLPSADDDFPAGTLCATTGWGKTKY
Sequence of Chymotrypsinogen B (P17538 167-263 limits assumed, other chains not shown): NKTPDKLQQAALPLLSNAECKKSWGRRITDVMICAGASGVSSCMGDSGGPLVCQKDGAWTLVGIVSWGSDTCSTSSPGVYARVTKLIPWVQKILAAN

**Q.** What does the source list for `Cc1cc2cc(N/C(N[C@H]3CCCCN(CC(=O)N4CCCC4)C3=O)=C(/C#N)C(N)=O)ccc2o1`?
**A.** IC50 [1]: 17 nM; 2PT [2]: 13 µM

**Q.** For `Cc1cc2cc(NC(=N/[C@H]3CCCCN(CC(=O)N4CCCC4)C3=O)/C(C#N)=C(\O)c3ccc(Cl)cc3)ccc2o1`, which IC50 [1] is on record?
**A.** The IC50 was 13 nM.

**Q.** What about the 2PT [2] of the same compound?
**A.** Its 2PT is 62 µM.

**Q.** With `COc1cccc(N/C(=C\[N+](=O)[O-])N[C@H]2CCCCN(CC(=O)N3CCCC3)C2=O)c1` as the compound, how does the IC50 [1] read?
**A.** The IC50 was 6700 nM.

**Q.** With `CN(C)c1cccc(N/C(=C\[N+](=O)[O-])N[C@H]2CCCCN(CC(=O)N3CCCC3)C2=O)c1` as the compound, how does the IC50 [1] read?
**A.** Its IC50 is 2100 nM.

**Q.** What does the source list for `Cc1cc2cc(NC(=N/[C@H]3CCCCN(CC(=O)N4CCCC4)C3=O)/C(C#N)=C(\O)OCCCCO)ccc2o1`?
**A.** IC50 [1]: 10 nM; Ki [1]: 12 nM; Ki [3]: > 5000 nM; Ki [4]: 6300 nM; Ki [5]: > 19400 nM; Ki [6]: > 14000 nM; Ki [7]: > 22000 nM; Ki [8]: 16000 nM; Ki [9]: > 21500 nM; Ki [10]: > 10000 nM; Ki [11]: > 55000 nM; Ki [12]: 9420 nM; 2PT [2]: 10 µM

**Q.** What does the source list for `Cc1cc2cc(NC(/C=C(\O)c3nccs3)=N/[C@H]3CCCCN(CC(=O)N4CCCC4)C3=O)ccc2o1`?
**A.** IC50 [1]: 10 nM; 2PT [2]: 31 µM

**Q.** With `Cc1cc2cc(N/C(N[C@H]3CCCCN(CC(=O)N4CCCC4)C3=O)=C(/C#N)S(C)(=O)=O)ccc2o1` as the compound, how does the IC50 [1] read?
**A.** The IC50 was 46 nM.

**Q.** What about the 2PT [2] of the same compound?
**A.** Its 2PT is 24 µM.

**Q.** For `CN(C)c1ccc(N/C(=C\[N+](=O)[O-])N[C@H]2CCCCN(CC(=O)N3CCCC3)C2=O)cc1`, which IC50 [1] is on record?
**A.** The IC50 was greater than 34000 nM.

**Q.** Which IC50 [1] does the source give for `COc1ccc(N/C(=C\[N+](=O)[O-])N[C@H]2CCCCN(CC(=O)N3CCCC3)C2=O)cc1` here?
**A.** The IC50 was 3100 nM.

**Q.** For `Cc1ccc(N/C(=C\[N+](=O)[O-])N[C@H]2CCCCN(CC(=O)N3CCCC3)C2=O)cc1`, which IC50 [1] is on record?
**A.** Its IC50 is greater than 34000 nM.

**Q.** With `Cc1cc2cc(N/C(N[C@H]3CCCCN(CC(=O)N4CCCC4)C3=O)=C(/C#N)S(=O)(=O)C(C)C)ccc2o1` as the compound, how does the IC50 [1] read?
**A.** The IC50 was 647 nM.

**Q.** Which IC50 [1] does the source give for `CCO/C(O)=C(C#N)/C(=N\[C@H]1CCCCN(CC(=O)N2CCCC2)C1=O)Nc1ccc2oc(C)cc2c1` here?
**A.** The IC50 was 24 nM.

**Q.** And the 2PT [2]?
**A.** Its 2PT is 31 µM.

**Q.** What does the source list for `Cc1cc2cc(N/C(N[C@H]3CCCCN(CC(=O)N4CCCC4)C3=O)=C(/C#N)C(=O)N3CCC(C)CC3)ccc2o1`?
**A.** IC50 [1]: 57 nM; 2PT [2]: 21 µM

**Q.** For `Cc1cc2cc(NC(=N/[C@H]3CCCCN(CC(=O)N4CCCC4)C3=O)/C(C#N)=C(\O)OC(C)(C)C)ccc2o1`, which IC50 [1] is on record?
**A.** The IC50 was 57 nM.

**Q.** What about the 2PT [2] of the same compound?
**A.** The 2PT was 60 µM.

**Q.** With `Cc1cc2cc(N/C(=C\[N+](=O)[O-])N[C@H]3CCCCN(CC(=O)N4CCCC4)C3=O)ccc2o1` as the compound, how does the IC50 [1] read?
**A.** Its IC50 is 51 nM.

**Q.** With `COc1ccc(N/C(=C\[N+](=O)[O-])N[C@H]2CCCCN(CC(=O)N3CCCC3)C2=O)cc1C` as the compound, how does the IC50 [1] read?
**A.** The IC50 was 3400 nM.

**Q.** For `O=C(CN1CCCC[C@H](N/C(=C/[N+](=O)[O-])Nc2ccccc2)C1=O)N1CCCC1`, which IC50 [1] is on record?
**A.** The IC50 was 16500 nM.

**Q.** With `Cc1cc2cc(N/C(N[C@H]3CCCCN(CC(=O)N4CCCC4)C3=O)=C(/C#N)C(=O)NC(N)=O)ccc2o1` as the compound, how does the IC50 [1] read?
**A.** The IC50 was 13 nM.

**Q.** And the 2PT [2]?
**A.** Its 2PT is 7 µM.

**Q.** For `O=C(CN1CCCC[C@H](N/C(=C/[N+](=O)[O-])Nc2ccc3occc3c2)C1=O)N1CCCC1`, which IC50 [1] is on record?
**A.** The IC50 was 539 nM.

**Q.** With `O=C(CN1CCCC[C@H](N/C(=C/[N+](=O)[O-])Nc2ccc3c(c2)CCO3)C1=O)N1CCCC1` as the compound, how does the IC50 [1] read?
**A.** The IC50 was 1500 nM.

**Q.** With `O=C(CN1CCCC[C@H](N/C(=C/[N+](=O)[O-])Nc2ccc3ccccc3c2)C1=O)N1CCCC1` as the compound, how does the IC50 [1] read?
**A.** The IC50 was 1000 nM.

**Q.** Which IC50 [1] does the source give for `CCOP(=O)(OCC)/C(C#N)=C(\Nc1ccc2oc(C)cc2c1)N[C@H]1CCCCN(CC(=O)N2CCCC2)C1=O` here?
**A.** The IC50 was 658 nM.

**Q.** What about the 2PT [2] of the same compound?
**A.** The 2PT was greater than 60 µM.

**Q.** With `COc1ccc(/C(O)=C(C#N)/C(=N\[C@H]2CCCCN(CC(=O)N3CCCC3)C2=O)Nc2ccc3oc(C)cc3c2)cc1` as the compound, how does the IC50 [1] read?
**A.** The IC50 was 13 nM.

**Q.** What about the 2PT [2] of the same compound?
**A.** Its 2PT is 36 µM.
